Source: ChEMBL document CHEMBL1126270, “Synthesis of 3-[(2,3-dihydro-1,1,3-trioxo-1,2-benzisothiazol-2-yl)alkyl] 1,4-dihydropyridine-3,5-dicarboxylate derivatives as calcium channel modulators” (J Med Chem, 1992)

Columns and labels:
Oryctolagus cuniculus [1] = species: Oryctolagus cuniculus; experiment: Relative potency was evaluated. (relative potency = IC50 of compound / IC50 of nifedipine); type: functional
[2] = target: T1, Voltage-dependent L-type calcium channel subunit alpha-1C (Oryctolagus cuniculus, UniProt P15381); experiment: Blockade of calcium-evoked contractions in depolarized aortic strips; type: functional, tissue-based, Aorta
Oryctolagus cuniculus [3] = species: Oryctolagus cuniculus; experiment: Blockade of calcium-evoked contractions evaluated in depolarized rabbit aortic strips; type: functional; settings: Aorta
Outline: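 Male New Zealand rabbit thoracic aorta, helicoidal strips, 2.5 g preload, Krebs–bicarbonate, 37 °C, 95% O2/5% CO2, pH 7.4. After 1 h equilibration, depolarized with 35 mM K+; 1.5 mM Ca2+ added 10 min later, repeated until reproducible. Compound at increasing concentrations from 20 min before and during Ca2+ addition; responses normalized to initial tension; IC50 by Finney method.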

Oryctolagus cuniculus [4] = species: Oryctolagus cuniculus; experiment: Relative potency evaluated (relative potency = IC50 of compound / IC50 of nifedipine) in rabbit; type: functional
Oryctolagus cuniculus [5] = species: Oryctolagus cuniculus; experiment: Inhibition of electrically stimulated rabbit left atria contraction.; type: functional
Outline: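 Rabbit left atria electrically driven (1 Hz, 10 ms, twice threshold voltage), equilibrated 1–1.5 h. Compounds added cumulatively (10^-10–10^-6 M), diluted from DMSO stocks into Krebs–Henseleit, final DMSO <0.1%. Isometric force recorded; IC50 from contractile force relative to initial control values, with 95% confidence limits.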

[6] = target: T1, Voltage-dependent L-type calcium channel subunit alpha-1C; experiment: Selectivity index was measured as the IC50 needed to depress the heart beat divided by IC50 needed to block [Ca2+] contractions in rabbit aortic strips; type: functional, tissue-based, Aorta
Oryctolagus cuniculus [7] = species: Oryctolagus cuniculus; experiment: Recovery of the initial contraction of rabbit aortic strips, blocked at 10e-7 M concentration.; settings: Aorta

T1 sequence (P15381 whole entry): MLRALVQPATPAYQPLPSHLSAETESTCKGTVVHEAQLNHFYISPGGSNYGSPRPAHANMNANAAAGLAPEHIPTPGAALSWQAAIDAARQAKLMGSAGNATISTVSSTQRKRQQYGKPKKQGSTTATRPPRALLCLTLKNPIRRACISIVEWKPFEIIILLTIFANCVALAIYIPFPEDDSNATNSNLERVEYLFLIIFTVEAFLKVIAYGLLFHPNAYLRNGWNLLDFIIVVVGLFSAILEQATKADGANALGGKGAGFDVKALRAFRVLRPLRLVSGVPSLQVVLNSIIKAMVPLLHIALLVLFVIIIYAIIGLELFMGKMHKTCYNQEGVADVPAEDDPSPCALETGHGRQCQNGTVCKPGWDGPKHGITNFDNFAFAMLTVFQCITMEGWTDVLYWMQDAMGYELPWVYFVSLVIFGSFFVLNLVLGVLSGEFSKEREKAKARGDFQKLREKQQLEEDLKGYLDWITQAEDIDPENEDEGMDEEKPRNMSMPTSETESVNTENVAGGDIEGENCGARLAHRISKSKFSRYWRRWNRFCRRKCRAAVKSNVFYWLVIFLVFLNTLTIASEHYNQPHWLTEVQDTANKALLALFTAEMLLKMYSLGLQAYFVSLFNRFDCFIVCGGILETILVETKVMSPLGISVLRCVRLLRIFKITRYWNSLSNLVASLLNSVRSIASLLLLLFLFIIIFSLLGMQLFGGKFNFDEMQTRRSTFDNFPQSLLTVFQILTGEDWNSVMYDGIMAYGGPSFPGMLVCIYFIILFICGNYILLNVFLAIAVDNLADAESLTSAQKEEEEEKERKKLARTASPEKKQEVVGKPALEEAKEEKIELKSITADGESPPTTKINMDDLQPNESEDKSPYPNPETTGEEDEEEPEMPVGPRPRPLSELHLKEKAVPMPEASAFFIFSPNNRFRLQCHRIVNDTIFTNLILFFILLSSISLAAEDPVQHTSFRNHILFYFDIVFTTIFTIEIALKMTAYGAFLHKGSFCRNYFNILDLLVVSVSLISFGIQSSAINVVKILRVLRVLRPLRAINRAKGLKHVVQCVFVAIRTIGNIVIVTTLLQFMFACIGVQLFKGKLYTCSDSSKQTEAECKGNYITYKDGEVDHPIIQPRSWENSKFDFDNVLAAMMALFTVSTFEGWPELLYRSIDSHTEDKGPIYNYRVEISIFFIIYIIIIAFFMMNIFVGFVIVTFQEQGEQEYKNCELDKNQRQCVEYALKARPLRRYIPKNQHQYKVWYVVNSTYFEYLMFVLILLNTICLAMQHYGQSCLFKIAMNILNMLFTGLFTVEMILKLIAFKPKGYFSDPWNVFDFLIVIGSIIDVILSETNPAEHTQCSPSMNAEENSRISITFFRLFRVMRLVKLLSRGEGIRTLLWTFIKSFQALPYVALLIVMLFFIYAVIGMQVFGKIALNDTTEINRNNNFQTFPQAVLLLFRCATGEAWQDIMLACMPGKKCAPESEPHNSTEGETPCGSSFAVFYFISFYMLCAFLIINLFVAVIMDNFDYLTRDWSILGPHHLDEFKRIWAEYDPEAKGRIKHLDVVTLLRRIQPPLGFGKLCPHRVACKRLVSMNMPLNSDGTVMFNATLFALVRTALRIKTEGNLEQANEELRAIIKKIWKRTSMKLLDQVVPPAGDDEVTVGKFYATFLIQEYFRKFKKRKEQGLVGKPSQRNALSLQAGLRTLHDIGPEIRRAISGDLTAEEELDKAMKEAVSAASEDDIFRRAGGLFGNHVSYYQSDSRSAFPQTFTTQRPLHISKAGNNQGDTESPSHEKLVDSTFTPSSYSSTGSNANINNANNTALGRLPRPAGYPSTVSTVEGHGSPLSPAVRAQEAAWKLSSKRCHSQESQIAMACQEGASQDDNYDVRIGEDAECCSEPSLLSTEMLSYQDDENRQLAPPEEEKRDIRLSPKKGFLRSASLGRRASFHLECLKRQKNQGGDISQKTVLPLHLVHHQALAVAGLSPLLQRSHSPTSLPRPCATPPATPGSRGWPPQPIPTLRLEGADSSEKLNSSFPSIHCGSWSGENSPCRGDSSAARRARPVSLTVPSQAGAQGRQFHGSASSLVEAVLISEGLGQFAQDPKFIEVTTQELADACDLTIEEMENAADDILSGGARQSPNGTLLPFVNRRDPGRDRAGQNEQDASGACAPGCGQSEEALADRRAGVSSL

| SMILES | IC50 (Oryctolagus cuniculus [3]) [nM] | Relative potency (Oryctolagus cuniculus [4]) | further results |
| --- | --- | --- | --- |
| CCO/C(O)=C1\C(C)=NC(C)=C(C(=O)OCN2C(=O)c3ccccc3S2(=O)=O)C1c1cccc([N+](=O)[O-])c1 (stereo unspecified) | – | – | Relative potency (Oryctolagus cuniculus [1]): 0.1; IC50 [2]: 3.3 nM |
| COCCO/C(O)=C1\C(C)=NC(C)=C(C(=O)OCCN2C(=O)c3ccccc3S2(=O)=O)C1c1ccccc1C(F)(F)F (stereo unspecified) | 1.4 | 2.1 | – |
| CC1=NC(C)=C(C(=O)OCCCN2C(=O)c3ccccc3S2(=O)=O)C(c2cccc(Cl)c2Cl)/C1=C(\O)OC(C)(C)C (stereo unspecified) | 3.1 | 0.2 | – |
| CCO/C(O)=C1\C(C)=NC(C)=C(C(=O)OCCCN2C(=O)c3ccccc3S2(=O)=O)C1c1ccccc1Cl (stereo unspecified) | 3.9 | 0.7 | – |
| CC1=NC(C)=C(C(=O)OCCCN2C(=O)c3ccccc3S2(=O)=O)C(c2cccc(Cl)c2Cl)/C1=C(\O)OCC1CCCCO1 (stereo unspecified) | 4 | 0.7 | – |
| CC1=NC(C)=C(C(=O)OCCN2C(=O)c3ccccc3S2(=O)=O)C(c2ccccc2Cl)/C1=C(\O)OCC1CCCO1 (stereo unspecified) | 3.5 | 0.8 | – |
| CC1=NC(C)=C(C(=O)OCCCN2C(=O)c3ccccc3S2(=O)=O)C(c2ccccc2Cl)/C1=C(\O)OC(C)C (stereo unspecified) | 1.3 | 2.2 | IC50 (Oryctolagus cuniculus [5]): 48 nM; Selectivity index [6]: 37 |
| CC1=NC(C)=C(C(=O)OCCN2C(=O)c3ccccc3S2(=O)=O)C(c2ccccc2C(F)(F)F)/C1=C(\O)OCC1CCCO1 (stereo unspecified) | 2.5 | 1.2 | – |
| COCCO/C(O)=C1\C(C)=NC(C)=C(C(=O)OCCCN2C(=O)c3ccccc3S2(=O)=O)C1c1ccccc1[N+](=O)[O-] (stereo unspecified) | 2.7 | 1.1 | – |
| CO/C(O)=C1\C(C)=NC(C)=C(C(=O)OCCN2C(=O)c3ccccc3S2(=O)=O)C1c1cccc(Cl)c1Cl (stereo unspecified) | 17.3 | 0.2 | – |
| CCO/C(O)=C1\C(C)=NC(C)=C(C(=O)OCCCN2C(=O)c3ccccc3S2(=O)=O)C1c1ccccc1C(F)(F)F (stereo unspecified) | 0.8 | 3.6 | IC50 (Oryctolagus cuniculus [5]): 124 nM; Recovery (Oryctolagus cuniculus [7]): 1.2%; Selectivity index [6]: 163 |
| CC1=NC(C)=C(C(=O)OCCCN2C(=O)c3ccccc3S2(=O)=O)C(c2ccccc2[N+](=O)[O-])/C1=C(\O)OCC1CCCCO1 (stereo unspecified) | 11.5 | 0.3 | – |
| CCO/C(O)=C1\C(C)=NC(C)=C(C(=O)OCCN2C(=O)c3ccccc3S2(=O)=O)C1c1cccc(Cl)c1Cl (stereo unspecified) | 4 | 0.7 | – |
| CC1=NC(C)=C(C(=O)OCN2C(=O)c3ccccc3S2(=O)=O)C(c2ccccc2[N+](=O)[O-])/C1=C(\O)OC(C)C (stereo unspecified) | – | – | Relative potency (Oryctolagus cuniculus [1]): 2.1; IC50 [2]: 1.4 nM |
| CCO/C(O)=C1\C(C)=NC(C)=C(C(=O)OCCCN2C(=O)c3ccccc3S2(=O)=O)C1c1ccccc1[N+](=O)[O-] (stereo unspecified) | 2.6 | 1.1 | – |
| COCCO/C(O)=C1\C(C)=NC(C)=C(C(=O)OCCN2C(=O)c3ccccc3S2(=O)=O)C1c1cccc(Cl)c1Cl (stereo unspecified) | 7 | 0.4 | – |
| CC1=NC(C)=C(C(=O)OCCN2C(=O)c3ccccc3S2(=O)=O)C(c2ccccc2[N+](=O)[O-])/C1=C(\O)OC(C)(C)C (stereo unspecified) | 0.7 | 4.1 | IC50 (Oryctolagus cuniculus [5]): 28.5 nM; Recovery (Oryctolagus cuniculus [7]): 0.2%; Selectivity index [6]: 41 |
| CC1=NC(C)=C(C(=O)OCCN2C(=O)c3ccccc3S2(=O)=O)C(c2cccc(Cl)c2Cl)/C1=C(\O)OCC1CCCO1 (stereo unspecified) | 2.1 | 1.4 | – |
| CC1=NC(C)=C(C(=O)OCN2C(=O)c3ccccc3S2(=O)=O)C(c2ccccc2[N+](=O)[O-])/C1=C(\O)OCC1CCCCO1 (stereo unspecified) | – | – | Relative potency (Oryctolagus cuniculus [1]): 0.1; IC50 [2]: 25.1 nM |
| COCCO/C(O)=C1\C(C)=NC(C)=C(C(=O)OCCCN2C(=O)c3ccccc3S2(=O)=O)C1c1ccccc1C(F)(F)F (stereo unspecified) | 1.4 | 2.1 | IC50 (Oryctolagus cuniculus [5]): 21.8 nM; Recovery (Oryctolagus cuniculus [7]): 18.3%; Selectivity index [6]: 16 |
| CO/C(O)=C1\C(C)=NC(C)=C(C(=O)OCCCN2C(=O)c3ccccc3S2(=O)=O)C1c1ccccc1Cl (stereo unspecified) | 1.8 | 1.6 | IC50 (Oryctolagus cuniculus [5]): 140 nM; Recovery (Oryctolagus cuniculus [7]): 6.05%; Selectivity index [6]: 77 |
| CC1=NC(C)=C(C(=O)OCCN2C(=O)c3ccccc3S2(=O)=O)C(c2ccccc2Cl)/C1=C(\O)OC(C)C (stereo unspecified) | 3.1 | 0.9 | – |

| SMILES | IC50 (Oryctolagus cuniculus [3]) [nM] | Relative potency (Oryctolagus cuniculus [4]) | further results |
| --- | --- | --- | --- |
| CC1=NC(C)=C(C(=O)OCN2C(=O)c3ccccc3S2(=O)=O)C(c2cccc([N+](=O)[O-])c2)/C1=C(\O)OCC1CCCCO1 (stereo unspecified) | – | – | Relative potency (Oryctolagus cuniculus [1]): 0.2; IC50 [2]: 13.3 nM |
| CC1=NC(C)=C(C(=O)OCCN2C(=O)c3ccccc3S2(=O)=O)C(c2cccc(Cl)c2Cl)/C1=C(\O)OCC1CCCCO1 (stereo unspecified) | 11.1 | 0.3 | – |
| CC1=NC(C)=C(C(=O)OCCCN2C(=O)c3ccccc3S2(=O)=O)C(c2cccc([N+](=O)[O-])c2)/C1=C(\O)OCC1CCCO1 (stereo unspecified) | 10.5 | 0.3 | – |
| CC1=NC(C)=C(C(=O)OCCCN2C(=O)c3ccccc3S2(=O)=O)C(c2ccccc2C(F)(F)F)/C1=C(\O)OCC1CCCO1 (stereo unspecified) | 3.7 | 0.8 | – |
| COCCO/C(O)=C1\C(C)=NC(C)=C(C(=O)OCCCN2C(=O)c3ccccc3S2(=O)=O)C1c1ccccc1Cl (stereo unspecified) | 2.9 | 1 | – |
| CC1=NC(C)=C(C(=O)OCCCN2C(=O)c3ccccc3S2(=O)=O)C(c2ccccc2C(F)(F)F)/C1=C(\O)OC(C)C (stereo unspecified) | 2.7 | 1.1 | – |
| CO/C(O)=C1\C(C)=NC(C)=C(C(=O)OCN2C(=O)c3ccccc3S2(=O)=O)C1c1cccc(Cl)c1Cl (stereo unspecified) | – | – | Relative potency (Oryctolagus cuniculus [1]): 0.6; IC50 [2]: 5.1 nM |
| CC1=NC(C)=C(C(=O)OCCN2C(=O)c3ccccc3S2(=O)=O)C(c2ccccc2Cl)/C1=C(\O)OC(C)(C)C (stereo unspecified) | 4.5 | 0.6 | – |
| CC1=NC(C)=C(C(=O)OCCCN2C(=O)c3ccccc3S2(=O)=O)C(c2ccccc2[N+](=O)[O-])/C1=C(\O)OCC1CCCO1 (stereo unspecified) | 6.8 | 0.4 | – |
| COCCO/C(O)=C1\C(C)=NC(C)=C(C(=O)OCN2C(=O)c3ccccc3S2(=O)=O)C1c1cccc(Cl)c1Cl (stereo unspecified) | – | – | Relative potency (Oryctolagus cuniculus [1]): 1; IC50 [2]: 2.9 nM |
| CC1=NC(C)=C(C(=O)OCCN2C(=O)c3ccccc3S2(=O)=O)C(c2ccccc2C(F)(F)F)/C1=C(\O)OCC1CCCCO1 (stereo unspecified) | 25.5 | 0.1 | – |
| CC1=NC(C)=C(C(=O)OCN2C(=O)c3ccccc3S2(=O)=O)C(c2ccccc2Cl)/C1=C(\O)OCC1CCCO1 (stereo unspecified) | – | – | Relative potency (Oryctolagus cuniculus [1]): 0.3; IC50 [2]: 10.1 nM |
| CCCO/C(O)=C1\C(C)=NC(C)=C(C(=O)OCN2C(=O)c3ccccc3S2(=O)=O)C1c1cccc([N+](=O)[O-])c1 (stereo unspecified) | – | – | Relative potency (Oryctolagus cuniculus [1]): <0.1; IC50 [2]: 64.5 nM |
| CC1=NC(C)=C(C(=O)OCCCN2C(=O)c3ccccc3S2(=O)=O)C(c2ccccc2Cl)/C1=C(\O)OCC1CCCO1 (stereo unspecified) | 7.1 | 0.4 | – |
| COCCO/C(O)=C1\C(C)=NC(C)=C(C(=O)OCCN2C(=O)c3ccccc3S2(=O)=O)C1c1ccccc1Cl (stereo unspecified) | 22.9 | 0.1 | Recovery (Oryctolagus cuniculus [7]): 0.5% |
| CCO/C(O)=C1\C(C)=NC(C)=C(C(=O)OCCN2C(=O)c3ccccc3S2(=O)=O)C1c1ccccc1Cl (stereo unspecified) | 10 | 0.3 | – |
| CO/C(O)=C1\C(C)=NC(C)=C(C(=O)OCCCN2C(=O)c3ccccc3S2(=O)=O)C1c1ccccc1[N+](=O)[O-] (stereo unspecified) | 1.5 | 1.9 | IC50 (Oryctolagus cuniculus [5]): 120 nM; Recovery (Oryctolagus cuniculus [7]): 18.8%; Selectivity index [6]: 80 |
| CO/C(O)=C1\C(C)=NC(C)=C(C(=O)OCN2C(=O)c3ccccc3S2(=O)=O)C1c1ccccc1[N+](=O)[O-] (stereo unspecified) | – | – | Relative potency (Oryctolagus cuniculus [1]): 0.1; IC50 [2]: 30.9 nM |
| CO/C(O)=C1\C(C)=NC(C)=C(C(=O)OCN2C(=O)c3ccccc3S2(=O)=O)C1c1cccc([N+](=O)[O-])c1 (stereo unspecified) | – | – | Relative potency (Oryctolagus cuniculus [1]): 0.2; IC50 [2]: 15.1 nM |
| CC1=NC(C)=C(C(=O)OCN2C(=O)c3ccccc3S2(=O)=O)C(c2cccc([N+](=O)[O-])c2)/C1=C(\O)OC(C)(C)C (stereo unspecified) | – | – | Relative potency (Oryctolagus cuniculus [1]): 0.4; IC50 [2]: 7.8 nM |
| CC1=NC(C)=C(C(=O)OCCCN2C(=O)c3ccccc3S2(=O)=O)C(c2ccccc2Cl)/C1=C(\O)OCC1CCCCO1 (stereo unspecified) | 7 | 0.4 | – |

Continued, in another order:

| IC50 (Oryctolagus cuniculus [3]) [nM] | SMILES | Relative potency (Oryctolagus cuniculus [4]) | further results |
| --- | --- | --- | --- |
| 2.6 | CO/C(O)=C1\C(C)=NC(C)=C(C(=O)OCCCN2C(=O)c3ccccc3S2(=O)=O)C1c1cccc([N+](=O)[O-])c1 (stereo unspecified) | 1.1 | – |
| 1.9 | CCO/C(O)=C1\C(C)=NC(C)=C(C(=O)OCCCN2C(=O)c3ccccc3S2(=O)=O)C1c1cccc([N+](=O)[O-])c1 (stereo unspecified) | 1.5 | – |
| 2.6 | CCO/C(O)=C1\C(C)=NC(C)=C(C(=O)OCCN2C(=O)c3ccccc3S2(=O)=O)C1c1cccc([N+](=O)[O-])c1 (stereo unspecified) | 1.1 | – |
| 6.8 | COCCO/C(O)=C1\C(C)=NC(C)=C(C(=O)OCCCN2C(=O)c3ccccc3S2(=O)=O)C1c1cccc([N+](=O)[O-])c1 (stereo unspecified) | 0.4 | – |
| 39.8 | CO/C(O)=C1\C(C)=NC(C)=C(C(=O)OCCN2C(=O)c3ccccc3S2(=O)=O)C1c1cccc([N+](=O)[O-])c1 (stereo unspecified) | 0.1 | – |
| 1 | CC1=NC(C)=C(C(=O)OCCCN2C(=O)c3ccccc3S2(=O)=O)C(c2cccc([N+](=O)[O-])c2)/C1=C(\O)OC(C)C (stereo unspecified) | 2.9 | IC50 (Oryctolagus cuniculus [5]): 210 nM; Recovery (Oryctolagus cuniculus [7]): 1.6%; Selectivity index [6]: 205 |
| 28.8 | COCCO/C(O)=C1\C(C)=NC(C)=C(C(=O)OCCN2C(=O)c3ccccc3S2(=O)=O)C1c1cccc([N+](=O)[O-])c1 (stereo unspecified) | 0.1 | – |
